Tests used:
SW-620 [1] = experiment: Induction of apoptosis in human SW620 cells assessed as late apoptotic cells at 1.25 uM after 72 hrs by Annexin V-FITC/propidium iodide staining based flow cytometry (reference value: 0.29%); format: functional
SW-620 [2] = experiment: Induction of apoptosis in human SW620 cells assessed as live cells at 10 uM after 48 hrs by Annexin V-FITC/propidium iodide staining based flow cytometry (reference value: 96.26%); format: functional
SW-620 [3] = experiment: Induction of apoptosis in human SW620 cells assessed as early apoptotic cells at 10 uM after 24 hrs by Annexin V-FITC/propidium iodide staining based flow cytometry (reference value: 2.35%); format: functional
SW-620 [4] = experiment: Induction of apoptosis in human SW620 cells assessed as early apoptotic cells at 10 uM after 72 hrs by Annexin V-FITC/propidium iodide staining based flow cytometry (reference value: 2.1%); format: functional
SW-620 [5] = experiment: Anticlonogenic activity against human SW620 cells assessed as colony formation at 2.5 to 5 uM after 10 days by crystal violet staining based imaging analysis (reference value: 100%); format: functional
How it was run: (§1)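 SW620 cells seeded at 1000 cells/well in DMEM, left overnight at 37°C, 5% CO2, then exposed to compound for ten days with drug-containing medium renewed every three days. Cells were PBS-washed, fixed in 4% paraformaldehyde for 15 min, stained with 0.5% (w/v) crystal violet for 10 min, air-dried, photographed, and colonies quantified by image analysis.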

MCF7 [6] = experiment: Cytotoxicity against human MCF7 cells after 72 hrs by MTT assay; format: functional, cell-based; conditions: MCF7, 72 h
How it was run: (§2)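 Tumour lines kept in DMEM with 10% FBS and 1% penicillin/streptomycin at 37°C, 5% CO2. Seeded at 1500-5000 cells/well by doubling time and size, 24 h, then compound in DMSO-containing medium (final DMSO 0.1%) for 72 h. MTT (5 mg/mL) 4 h at 37°C, DMSO solubilisation, absorbance at 570 nm.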

SW-620 [7] = experiment: Induction of apoptosis in human SW620 cells assessed as early apoptotic cells at 2.5 uM after 48 hrs by Annexin V-FITC/propidium iodide staining based flow cytometry (reference value: 2.75%); format: functional
SW-620 [8] = experiment: Induction of apoptosis in human SW620 cells assessed as early apoptotic cells at 2.5 uM after 24 hrs by Annexin V-FITC/propidium iodide staining based flow cytometry (reference value: 2.35%); format: functional
SW-620 [9] = experiment: Induction of apoptosis in human SW620 cells assessed as late apoptotic cells at 1.25 uM after 24 hrs by Annexin V-FITC/propidium iodide staining based flow cytometry (reference value: 0.43%); format: functional
SW-620 [10] = experiment: Induction of apoptosis in human SW620 cells assessed as live cells at 5 uM after 72 hrs by Annexin V-FITC/propidium iodide staining based flow cytometry (reference value: 97.34%); format: functional
SW-620 [11] = experiment: Cell cycle arrest in human SW620 cells assessed as decrease in G0/G1 phase after 24 hrs by propidium iodide staining based flow cytometry; format: functional
SW-620 [12] = experiment: Induction of apoptosis in human SW620 cells assessed as late apoptotic cells at 10 uM after 48 hrs by Annexin V-FITC/propidium iodide staining based flow cytometry (reference value: 0.2%); format: functional
SW-620 [13] = experiment: Induction of apoptosis in human SW620 cells assessed as necrotic cells at 1.25 uM after 24 hrs by Annexin V-FITC/propidium iodide staining based flow cytometry (reference value: 0.15%); format: functional
SW-620 [14] = experiment: Induction of apoptosis in human SW620 cells assessed as necrotic cells at 1.25 uM after 72 hrs by Annexin V-FITC/propidium iodide staining based flow cytometry (reference value: 0.27%); format: functional
SW-620 [15] = experiment: Induction of apoptosis in human SW620 cells assessed as necrotic cells at 2.5 uM after 24 hrs by Annexin V-FITC/propidium iodide staining based flow cytometry (reference value: 0.15%); format: functional
SW-620 [16] = experiment: Induction of apoptosis in human SW620 cells assessed as necrotic cells at 1.25 uM after 48 hrs by Annexin V-FITC/propidium iodide staining based flow cytometry (reference value: 0.23%); format: functional
SW-620 [17] = experiment: Induction of apoptosis in human SW620 cells assessed as late apoptotic cells at 5 uM after 48 hrs by Annexin V-FITC/propidium iodide staining based flow cytometry (reference value: 0.2%); format: functional
SW-620 [18] = experiment: Induction of apoptosis in human SW620 cells assessed as necrotic cells at 2.5 uM after 48 hrs by Annexin V-FITC/propidium iodide staining based flow cytometry (reference value: 0.23%); format: functional
SW-620 [19] = experiment: Induction of apoptosis in human SW620 cells assessed as live cells at 5 uM after 48 hrs by Annexin V-FITC/propidium iodide staining based flow cytometry (reference value: 96.26%); format: functional
MCF7 [20] = experiment: Cytotoxicity against human MCF7 cells assessed as inhibition of cell proliferation at 20 uM after 72 hrs by MTT assay relative to control; format: functional; conditions: MCF7, 72 h
How it was run: (§3)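 Single-concentration screen at 20 μM with 72 h exposure in DMEM with 10% FBS, final DMSO 0.1%. Read-out was MTT (5 mg/mL, 4 h, 37°C), DMSO solubilisation and absorbance at 570 nm, expressed as percent inhibition. Lines reaching a threshold percentage went on to IC50 determination.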

A549 = experiment: Cytotoxicity against human A549 cells assessed as inhibition of cell proliferation at 20 uM after 72 hrs by MTT assay relative to control; format: functional; conditions: A549, 72 h; how it was run: as §3
SW-620 [21] = experiment: Induction of apoptosis in human SW620 cells assessed as live cells at 1.25 uM after 24 hrs by Annexin V-FITC/propidium iodide staining based flow cytometry (reference value: 97.03%); format: functional
SW-620 [22] = experiment: Cytotoxicity against human SW620 cells after 72 hrs by MTT assay; format: functional, cell-based; conditions: SW-620, 72 h; how it was run: as §2
SW-620 [23] = experiment: Induction of apoptosis in human SW620 cells assessed as live cells at 1.25 uM after 48 hrs by Annexin V-FITC/propidium iodide staining based flow cytometry (reference value: 96.26%); format: functional
SW-620 [24] = experiment: Induction of apoptosis in human SW620 cells after 24 to 72 hrs by Annexin V-FITC/propidium iodide staining based flow cytometry; format: functional, cell-based
SW-620 [25] = experiment: Induction of apoptosis in human SW620 cells assessed as early apoptotic cells at 1.25 uM after 24 hrs by Annexin V-FITC/propidium iodide staining based flow cytometry (reference value: 2.35%); format: functional
SW-620 [26] = experiment: Induction of ROS generation in human SW620 cells after 12 hrs by DCFDA staining based flow cytometry; format: functional, cell-based
How it was run: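 SW620 cells (2×10^5/well) adhered overnight and were loaded with 10 μM DCFDA in medium for 1 h, then washed twice with PBS. Compound exposure followed at several concentrations for 12 h, with untreated and hydrogen peroxide-treated controls. Harvested cells were resuspended in PBS and DCF fluorescence read by flow cytometry at ex 488/em 525 nm.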

SW-620 [27] = experiment: Anticlonogenic activity against human SW620 cells assessed as colony formation at 0.625 uM after 10 days by crystal violet staining based imaging analysis (reference value: 100%); format: functional; how it was run: as §1
HT-1080 = experiment: Cytotoxicity against human HT1080 cells after 72 hrs by MTT assay; format: functional, cell-based; conditions: HT-1080, 72 h; how it was run: as §2
SW-620 [28] = experiment: Induction of apoptosis in human SW620 cells assessed as early apoptotic cells at 5 uM after 24 hrs by Annexin V-FITC/propidium iodide staining based flow cytometry (reference value: 2.35%); format: functional

Compound	Activity (SW-620 [1]) [%]	Activity (SW-620 [2]) [%]	Activity (SW-620 [3]) [%]	Activity (SW-620 [4]) [%]	Activity (SW-620 [5]) [%]	IC50 (MCF7 [6]) [nM]	Activity (SW-620 [7]) [%]	Activity (SW-620 [8]) [%]	Activity (SW-620 [9]) [%]	Activity (SW-620 [10]) [%]	Activity (SW-620 [11])	Activity (SW-620 [12]) [%]	Activity (SW-620 [13]) [%]	Activity (SW-620 [14]) [%]	Activity (SW-620 [15]) [%]	Activity (SW-620 [16]) [%]	Activity (SW-620 [17]) [%]	Activity (SW-620 [18]) [%]	Activity (SW-620 [19]) [%]	inhibition at 20 µM (MCF7 [20]) [%]	further results
COc1ccc(/C=C2\CCC/C(=C\c3cc(OC)c(OC)c(OC)c3)C2=O)cc1OC	1.3	13.21	40.33	2.85	0	1600	12.28	12.47	0.31	3.13	Dose-dependent effect	75.36	0.35	0.35	0.27	0.2	60.42	0.55	26.23	> 50	inhibition at 20 µM (A549): > 50%; Activity (SW-620 [21]): 89.83%; IC50 (SW-620 [22]): 1800 nM; Activity (SW-620 [23]): 82.82%; Activity (SW-620 [24]): Dose-dependent effect; Activity (SW-620 [25]): 9.26%; Activity (SW-620 [26]): Dose-dependent effect; Activity (SW-620 [27]): 84.6%; IC50 (HT-1080): 1100 nM; Activity (SW-620 [28]): 40.26%
COc1ccc(/C=C2\CCC/C(=C\c3cccc(O)c3)C2=O)cc1OC	1.82	17	42.12	2.49	0	2900	4.43	5.46	0.31	6.2	Dose-dependent effect	71.12	0.17	0.63	0.2	0.41	40.61	0.44	36.63	> 50	inhibition at 20 µM (A549): > 50%; Activity (SW-620 [21]): 96.2%; IC50 (SW-620 [22]): 1900 nM; Activity (SW-620 [23]): 94.54%; Activity (SW-620 [24]): Dose-dependent effect; Activity (SW-620 [25]): 4.33%; Activity (SW-620 [26]): Dose-dependent effect; Activity (SW-620 [27]): 93.4%; IC50 (HT-1080): 1700 nM; Activity (SW-620 [28]): 23.28%

From ChEMBL document CHEMBL4270616, “Asymmetrical meta-methoxylated diarylpentanoids: Rational design, synthesis and anti-cancer evaluation in-vitro” (Eur J Med Chem, 2018)
